Data taken from ChEMBL document CHEMBL1157333, “Cytotoxic dihydroagarofuranoid sesquiterpenes from the stem of Microtropis fokienensis” (J Nat Prod, 2006).
Values after ≈ are worked out from the molar mass of the structure shown.

Columns and labels:
P388 = experiment: Cytotoxicity against mouse P388 cells after 3 days by MTT assay; assay type: functional, cell-based; conditions: P388, 72 h
In short: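 Mouse lymphocytic leukemia cells grown in Fisher's medium with 10% heat-inactivated FCS at 37 °C, 5% CO2. Seeded at 1500 cells/well in 200 µL cultures, then given compounds in 0.5% DMSO at eight concentrations in triplicate for 3 days. MTT added, formazan dissolved in DMSO and read at 540 nm. IC50 is the concentration giving 50% absorbance reduction versus untreated cells. Assays repeated three times.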

HT-29 = experiment: Cytotoxicity against human HT29 cells after 6 days by MTT assay; assay type: functional, cell-based; conditions: HT-29, 144 h
In short: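 Human colon carcinoma cells from ATCC kept in RPMI 1640 with 10% heat-inactivated FCS at 37 °C, 5% CO2. Plated at 1000 cells/well and exposed 6 days to eight concentrations spanning a 128-fold range, in triplicate, in 0.5% DMSO. Then 1 mg/mL MTT added for 5 h at 37 °C, formazan dissolved in DMSO, read at 540 nm. IC50 is 50% absorbance reduction versus untreated cells. Three repeats.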

SMILES | IC50 (P388) [µg/mL] | IC50 (HT-29) [µg/mL]
CC(=O)O[C@H]1CC[C@@H](C)[C@]23OC(C)(C)[C@H](C[C@H](OC(=O)c4ccccc4)[C@]12COC(=O)c1ccccc1)[C@H]3OC(C)=O | 0.043 (≈ 0.0743 µM) | 0.071 (≈ 0.123 µM)
CC(=O)O[C@@H]1[C@H]2C[C@H](OC(=O)c3ccccc3)[C@]3(COC(=O)CC(C)C)[C@@H](OC(C)=O)[C@@H](OC(=O)c4ccccc4)C[C@@H](C)[C@@]13OC2(C)C | 0.051 (≈ 0.0751 µM) | 0.082 (≈ 0.121 µM)
CC(=O)O[C@@H]1[C@H]2C[C@H](OC(=O)c3ccccc3)[C@]3(COC(=O)c4ccccc4)[C@@H](OC(C)=O)[C@@H](OC(=O)c4ccccc4)C[C@@H](C)[C@@]13OC2(C)C [FOKIENAGAROFURAN A] | 0.032 (≈ 0.0458 µM) | 0.054 (≈ 0.0773 µM)
CO[C@H](C(=O)[C@@H](O)[C@@H](C)O)[C@@H]1Cc2cc3cc(O[C@H]4C[C@@H](O[C@@H]5C[C@@H](O)[C@H](O)[C@@H](C)O5)[C@H](O)[C@@H](C)O4)c(C)c(O)c3c(O)c2C(=O)[C@H]1O[C@H]1C[C@@H](O[C@@H]2C[C@@H](O)[C@@H](O[C@@H]3C[C@](C)(O)[C@H](O)[C@@H](C)O3)[C@@H](C)O2)[C@H](O)[C@@H](C)O1 [PLICAMYCIN] | 0.06 (≈ 0.0553 µM) | 0.08 (≈ 0.0737 µM)
CC(=O)O[C@H]1[C@@H](OC(=O)c2ccccc2)C[C@@H](C)[C@]23OC(C)(C)[C@H](C[C@H](OC(=O)c4ccccc4)[C@]12COC(=O)c1ccccc1)[C@H]3OC(=O)c1ccccc1 [FOKIENAGAROFURAN D] | 0.036 (≈ 0.0473 µM) | 0.058 (≈ 0.0762 µM)
